Data as given in ChEMBL document CHEMBL4020794, “Inhibition of phosphatidylinositol-3-kinase by the furanosesquiterpenoid hibiscone C” (Bioorg Med Chem Lett, 2017).
Calls of active or inactive are those of the source. The rule behind the calls is not given here.

Assays:
[1] = organism: Mus musculus; assay: Inhibition of PI3K in C57BL/6 mouse IL2 starved T cells assessed as decrease in IL-2 restimulated Akt phosphorylation at 100 uM preincubated for 30 mins followed by recombinant human IL-2 addition measured after 1 to 3 hrs by Western blot analysis
Outline: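 Activated T cells deprived of IL-2 overnight, pretreated 30 min with 100 µM compound or DMSO vehicle, then stimulated with 1000 U/mL recombinant human IL-2 for the indicated times. Phospho-Akt detected by Western blot, actin as loading control. Three independent experiments.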

[2] = organism: Mus musculus; assay: Competitive inhibition of PI3K in C57BL/6 mouse T cells assessed as decrease in Akt phosphorylation at 100 uM after 1 to 3 hrs by Western blot analysis; type: cell-based
Outline: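 Growing activated T cells, not starved of IL-2, exposed to 100 µM compound or DMSO vehicle for the indicated times. Phospho-Akt detected by Western blot, actin as loading control. Three independent experiments.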

[3] = organism: Mus musculus; assay: Inhibition of PI3K in C57BL/6 mouse T cells assessed as decrease in Akt phosphorylation at <10 uM after 1 hr by Western blot analysis; type: cell-based
[4] = system: T-cell; assay: Antiproliferative activity against C57BL/6 mouse T cells at […] after 18 hrs by trypan blue assay; type: functional, cell-based
Outline: (§1)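 Activated T cells in growth (not IL-2 starved) culture, duplicate samples, given DMSO vehicle or compound at the indicated doses. Followed over 24 h. At set time points, cells counted for proliferation and viability scored by trypan blue exclusion.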

[5] = system: T-cell; assay: Cytotoxicity against C57BL/6 mouse T cells assessed as reduction in cell viability at 100 uM after 24 hrs by trypan blue assay; type: functional, cell-based; outline: as §1

inhibition [1]: Active
SMILES: CC(C)[C@@H]1CC(=O)c2coc3c2[C@H]1C[C@@H](C)C3=O
inhibition [2]: Active | inhibition [3]: inactive | Activity [4]: Active | Activity [5]: Active
